Experiments:
Albumin = Albumin (Bos taurus, UniProt P02769); assay: Binding affinity to bovine serum albumin assessed as hyperchromicity in absorption spectra up to 20 uM after 5 mins by UV-visible spectroscopic analysis relative to control; assay type: ADME; conditions: cattle, isolated protein
In short: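 UV-visible absorption titration of 10 µM BSA in 0.1 M phosphate buffer pH 7.4 with increasing compound, 0–20 µM. Compounds diluted from DMSO stocks into buffer. Spectra recorded 200–800 nm in a 1 cm quartz cell at 300 K after 5 min equilibration. The BSA band is at 279 nm; changes are compared with BSA alone.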

[1] = Growth inhibition of human SF295 cells assessed as cell growth at 10^-7 M incubated for 48 hrs by sulforhodamine B assay; assay type: functional; conditions: SF-295, 48 h, read-out: Activity
M14 = assay: Growth inhibition of human M14 cells assessed as cell growth at 10^-8 M incubated for 48 hrs by sulforhodamine B assay; assay type: functional; conditions: M14, 48 h, read-out: Activity
[2] = Growth inhibition of human SNB75 cells assessed as cell growth at 10^-8 M incubated for 48 hrs by sulforhodamine B assay; assay type: functional; conditions: SNB-75, 48 h, read-out: Activity
[3] = Growth inhibition of human HOP62 cells assessed as cell growth at 10^-4 M incubated for 48 hrs by sulforhodamine B assay; assay type: functional; conditions: HOP-62, 48 h, read-out: Activity
[4] = Growth inhibition of human Hs 578T cells assessed as cell growth at 10^-6 M incubated for 48 hrs by sulforhodamine B assay; assay type: functional; conditions: read-out: Activity
[5] = Growth inhibition of human SW620 cells assessed as cell growth at 10^-6 M incubated for 48 hrs by sulforhodamine B assay; assay type: functional; conditions: SW-620, 48 h, read-out: Activity
[6] = Growth inhibition of human OVCAR5 cells assessed as cell growth at 10^-6 M incubated for 48 hrs by sulforhodamine B assay; assay type: functional; conditions: OVCAR-5, 48 h, read-out: Activity
[7] = Growth inhibition of human HCT15 cells assessed as cell growth at 10^-8 M incubated for 48 hrs by sulforhodamine B assay; assay type: functional; conditions: HCT-15, 48 h, read-out: Activity
In short: (§1)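 Cells seeded at 5,000–40,000/well according to doubling time and preincubated 24 h at 37 °C, 5% CO2. Time-zero plates were TCA-fixed. DMSO concentrate was diluted in medium with 50 µg/ml gentamicin to give five concentrations (10-fold or ½ log steps), then exposed 48 h. Cells were TCA-fixed, stained with 0.4% SRB and read at 515 nm. Percent growth was taken against time-zero and control; GI50, TGI and LC50 derived.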

MDA-MB-231 = assay: Growth inhibition of human MDA-MB-231 cells assessed as cell growth at 10^-5 M incubated for 48 hrs by sulforhodamine B assay; assay type: functional; conditions: MDA-MB-231, 48 h, read-out: Activity
[8] = Growth inhibition of human MOLT4 cells assessed as cell growth at 10^-7 M incubated for 48 hrs by sulforhodamine B assay; assay type: functional; conditions: MOLT-4, 48 h, read-out: Activity
In short: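 Cells plated at 5,000–40,000/well according to doubling time and preincubated 24 h at 37 °C, 5% CO₂, with time-zero plates TCA-fixed. Drugs were kept as DMSO concentrates at 400× the top concentration and diluted in medium with 50 µg/ml gentamicin. Five 10-fold or ½-log dilutions were run for 48 h, followed by SRB staining and A515. Percent growth = (Ti−Tz)/(C−Tz)×100, or (Ti−Tz)/Tz×100 when Ti<Tz.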

NCI-H460 = assay: Growth inhibition of human NCI-H460 cells assessed as cell growth at 10^-8 M incubated for 48 hrs by sulforhodamine B assay; assay type: functional; conditions: NCI-H460, 48 h, read-out: Activity
[9] = Growth inhibition of human RPMI8226 cells assessed as cell growth at 10^-4 M incubated for 48 hrs by sulforhodamine B assay; assay type: functional; conditions: RPMI-8226, 48 h, read-out: Activity
A498 = assay: Growth inhibition of human A498 cells assessed as cell growth at 10^-8 M incubated for 48 hrs by sulforhodamine B assay; assay type: functional; conditions: A498, 48 h, read-out: Activity
In short: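 Five-dose assay: five concentrations from 10-fold or ½-log serial dilutions. Cells are plated at 5,000–40,000 per well according to doubling time, grown 24 h, then exposed 48 h at 37 °C, 5% CO₂. Fixed with cold 50% TCA (final addition) for 60 min at 4 °C and stained with 0.4% SRB in 1% acetic acid. Bound dye is solubilized in 10 mM Tris base and read at 515 nm. GI₅₀ is where [(Ti−Tz)/(C−Tz)]×100 = 50, with a time-zero plate as Tz.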

[10] = Growth inhibition of human HOP92 cells assessed as cell growth at 10 uM incubated for 48 hrs by sulforhodamine B assay; assay type: functional; conditions: HOP-92, 48 h, read-out: Activity
[11] = Growth inhibition of human RXF393 cells assessed as cell growth at 10 uM incubated for 48 hrs by sulforhodamine B assay; assay type: functional; conditions: RXF 393, 48 h, read-out: Activity
[12] = Growth inhibition of human SF268 cells assessed as cell growth at 10 uM incubated for 48 hrs by sulforhodamine B assay; assay type: functional; conditions: SF-268, 48 h, read-out: Activity
[13] = Growth inhibition of human HOP92 cells assessed as cell growth at 10^-7 M incubated for 48 hrs by sulforhodamine B assay; assay type: functional; conditions: HOP-92, 48 h, read-out: Activity
[14] = Growth inhibition of human COLO205 cells assessed as cell growth at 10^-4 M incubated for 48 hrs by sulforhodamine B assay; assay type: functional; conditions: COLO 205, 48 h, read-out: Activity; in short: as §1
[15] = Growth inhibition of human HCC2998 cells assessed as cell growth at 10 uM incubated for 48 hrs by sulforhodamine B assay; assay type: functional; conditions: HCC 2998, 48 h, read-out: Activity
In short: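 Primary screen at one dose (10 µM) across 60 human cancer cell lines. Readout was growth percent relative to untreated control and time-zero.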

[16] = Growth inhibition of human OVCAR3 cells assessed as cell growth at 10 uM incubated for 48 hrs by sulforhodamine B assay; assay type: functional; conditions: OVCAR-3, 48 h, read-out: Activity
Malme-3M = assay: Growth inhibition of human MALME-3M cells incubated for 48 hrs by sulforhodamine B assay; assay type: functional
In short: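 Cells were plated at 5,000–40,000 per well according to doubling time and preincubated 24 h at 37 °C in 5% CO2; time-zero plates were then TCA-fixed. Five concentrations (10-fold or ½-log dilutions, DMSO stock) were incubated 48 h. Cells were TCA-fixed, stained with 0.4% SRB and read at 515 nm. GI50 was taken where [(Ti−Tz)/(C−Tz)]×100 = 50.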

K562 = assay: Growth inhibition of human K562 cells assessed as cell growth at 10^-4 M incubated for 48 hrs by sulforhodamine B assay; assay type: functional; conditions: K562, 48 h, read-out: Activity
[17] = read-out: LC50 (the source's name)
[18] = read-out: pLC50 (the source's name) (converted)

Sequence of Albumin (P02769 whole entry): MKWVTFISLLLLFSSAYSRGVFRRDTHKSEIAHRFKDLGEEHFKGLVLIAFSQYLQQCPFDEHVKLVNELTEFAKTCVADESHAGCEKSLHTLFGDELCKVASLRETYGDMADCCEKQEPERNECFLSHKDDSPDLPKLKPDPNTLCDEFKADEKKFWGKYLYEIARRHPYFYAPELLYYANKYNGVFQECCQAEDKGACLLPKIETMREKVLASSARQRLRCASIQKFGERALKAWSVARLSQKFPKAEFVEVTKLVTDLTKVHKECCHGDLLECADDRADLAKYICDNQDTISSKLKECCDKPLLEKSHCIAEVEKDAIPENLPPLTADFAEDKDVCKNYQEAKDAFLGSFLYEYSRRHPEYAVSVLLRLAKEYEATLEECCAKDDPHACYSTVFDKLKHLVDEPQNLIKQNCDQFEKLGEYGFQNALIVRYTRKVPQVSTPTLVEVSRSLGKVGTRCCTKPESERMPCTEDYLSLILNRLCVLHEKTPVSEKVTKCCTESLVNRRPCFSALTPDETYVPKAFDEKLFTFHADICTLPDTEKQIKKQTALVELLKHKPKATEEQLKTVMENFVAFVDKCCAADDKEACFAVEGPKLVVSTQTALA

Compound | Activity (Albumin) [%] | growth at 0.1 µM [1] [%] | growth at 0.01 µM (M14) [%] | growth at 0.01 µM [2] [%] | growth at 100 µM [3] [%] | growth at 1 µM [4] [%] | growth at 1 µM [5] [%] | growth at 1 µM [6] [%] | growth at 0.01 µM [7] [%] | growth at 10 µM (MDA-MB-231) [%] | growth at 0.1 µM [8] [%] | growth at 0.01 µM (NCI-H460) [%] | growth at 100 µM [9] [%] | growth at 0.01 µM (A498) [%] | growth at 10 µM [10] [%] | growth at 10 µM [11] [%] | growth at 10 µM [12] [%] | growth at 0.1 µM [13] [%] | growth at 100 µM [14] [%] | growth at 10 µM [15] [%] | other results
Fc1ccc(-c2nc(Nc3ccc(-c4nc5ccccc5[nH]4)cc3)nc(N3CCOCC3)n2)cc1 | 86.8 | 94 | 97 | 86 | -33 | 71 | 100 | 92 | 97 | -35 | 96 | 104 | -14 | 100 | -6.57 | -67.5 | 34.1 | 104 | -57 | -19.9 | growth at 10 µM [16]: 5.15%; GI50 (Malme-3M; read-out: GI50): 2.05 µM; CC50 (Malme-3M; [17]): 7.63 µM; TGI (Malme-3M; read-out: TGI): 3.95 µM; GI50 (Malme-3M; read-out: pGI50 (converted)): 2.04 µM; CC50 (Malme-3M; [18]): 7.59 µM; TGI (Malme-3M; read-out: pTGI (converted)): 3.98 µM
c1ccc2[nH]c(-c3ccc(Nc4nc(N5CCCCC5)nc(N5CCOCC5)n4)cc3)nc2c1 | 72.31 | 94 | 95 | 75 | -55 | 89 | 96 | 103 | 95 | -13 | 100 | 101 | -24 | 92 | 43.4 | -56.1 | 33.8 | 93 | -69 | -1.07 | growth at 100 µM (K562): 1%; growth at 10 µM [16]: 10.9%; GI50 (Malme-3M; read-out: GI50): 1.87 µM; CC50 (Malme-3M; [17]): 6.81 µM; TGI (Malme-3M; read-out: TGI): 3.57 µM; GI50 (Malme-3M; read-out: pGI50 (converted)): 1.86 µM; CC50 (Malme-3M; [18]): 6.76 µM; TGI (Malme-3M; read-out: pTGI (converted)): 3.55 µM
c1ccc(-c2nc(Nc3ccc(-c4nc5ccccc5[nH]4)cc3)nc(N3CCOCC3)n2)cc1 | 72.27 | 101 | 102 | 79 | -62 | 78 | 39 | 112 | 96 | -53 | 79 | 103 | -37 | 86 | -66.2 | -75.1 | -43.4 | 107 | -74 | -80.7 | growth at 100 µM (K562): -55%; growth at 10 µM [16]: -73.4%; GI50 (Malme-3M; read-out: GI50): 2 µM; CC50 (Malme-3M; [17]): 7.42 µM; TGI (Malme-3M; read-out: TGI): 3.85 µM; GI50 (Malme-3M; read-out: pGI50 (converted)): 2 µM; CC50 (Malme-3M; [18]): 7.41 µM; TGI (Malme-3M; read-out: pTGI (converted)): 3.89 µM
Clc1ccc(-c2nc(Nc3ccc(-c4nc5ccccc5[nH]4)cc3)nc(N3CCOCC3)n2)cc1 | 97.67 | 91 | 94 | 83 | -26 | 43 | -72 | 32 | 96 | -76 | 90 | 101 | -27 | 94 | -72.1 | -91.1 | -82.7 | 89 | -44 | -89.9 | growth at 100 µM (K562): -29%; growth at 10 µM [16]: -95.6%; GI50 (Malme-3M; read-out: GI50): 2.1 µM; TGI (Malme-3M; read-out: TGI): 3.86 µM; GI50 (Malme-3M; read-out: pGI50 (converted)): 2.09 µM; TGI (Malme-3M; read-out: pTGI (converted)): 3.89 µM

Reference: ChEMBL document CHEMBL3808334, “Synthesis and in vitro evaluation of novel triazine analogues as anticancer agents and their interaction studies with bovine serum albumin” (Eur J Med Chem, 2016)
